Type in all cases: functional, cell-based
The test system of assay [1] is WiDr. In words: Tested for inhibitory activity against a multi drug resistant (MDR) strain of human colon carcinoma WiDr using sulforhodamine B assay (it is MRP positive but non-P-glycoprotein). In general terms: Sulforhodamine B stains cellular protein and so reports cell mass.
Assay [2] deals with MCF7. In words: Tested for inhibitory activity against human tumor cell line MCF7, a strain resistant to mitoxantrone of breast carcinoma using sulforhodamine B assay.
Assay [3] is described as follows: Tested for inhibitory activity against human tumor cell line A549 (a non small, drug resistant cell line that does not produce P-glycoprotein) of lung carcinoma using sulforhodamine B assay.
Assay [4] relates to L1210. Put plainly: Tested for inhibitory activity against murine cell line […], a strain sensitive to doxorubicin using MTT assay. As to conditions: Mus musculus. An outline of the steps: (§1)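 Murine L1210 leukaemia cells were tested as a drug-sensitive strain and as a multiple drug-resistant strain that is P-glycoprotein positive. Growth inhibition in both strains was read by MTT assay.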

The subject of the next assay is OVCAR-3. In words: Tested for inhibitory activity against human tumor cell line OVCAR-3, a resistant ovarian carcinoma using sulforhodamine B assay.
Assay [5] concerns L1210. Put plainly: Tested for inhibitory activity against murine cell line […], a strain resistant to doxorubicin using MTT assay. As to conditions: Mus musculus. The gist of the method:
as §1
On the technique in general: Tetrazolium assays rely on reduction of a dye to a coloured formazan, in cell work by metabolically active cells.

Assay [6] has as its system MCF7. Put plainly: Tested for inhibitory activity against human tumor cell line D40, a strain resistant to doxorubicin of breast carcinoma using sulforhodamine B assay.
In assay [7] the test system is MCF7. In words: Tested for inhibitory activity against human tumor cell line MCF7, a strain sensitive to doxorubicin of breast carcinoma using sulforhodamine B assay.
Assay [8] has as its system WiDr. Put plainly: Tested for inhibitory activity against a sensitive strain of human colon carcinoma WiDr using sulforhodamine B assay (it is MRP positive but non-P-glycoprotein).
A further assay relates to UACC-375. In words: Tested for inhibitory activity against human tumor cell line UA375 of melanoma using sulforhodamine B assay.

Each structure is given as a SMILES string.

As a reminder, the IC50 is the concentration at which inhibition is half-maximal. The low end stands for higher potency, the high end for lower potency. As to `CN(C)CCN1C(=O)c2cccc3c2c(cc2c(O)cccc23)C1=O`, the IC50 in the assay on WiDr [1] came to 500 nM; in the assay on MCF7 [2], 340 nM; in assay [3], 420 nM; with L1210 [4], 810 nM; in the assay with OVCAR-3 it was 810 nM; with L1210 [5] it was 1350 nM. Further, the IC50 stood at 560 nM in the assay with MCF7 [6], 625 nM with MCF7 [7], 320 nM with WiDr [8] and 540 nM in the assay on UACC-375.

For the molecule `CC(=O)Nc1ccc2cc3c(c4c2c1C(=O)N(CCN(C)C)C4=O)CCCC3`, the IC50 with WiDr [1] is 240 nM; in the assay on MCF7 [2], 40 nM; in [3], 32 nM; in the assay on L1210 [4] it was 60 nM; in the assay with OVCAR-3, 48 nM; with L1210 [5], 36 nM. Further, the IC50 in the assay on MCF7 [6] amounted to 130 nM; in the assay on MCF7 [7] it was 40 nM; with WiDr [8], 31 nM; in the assay with UACC-375, 132 nM.

In the case of `CN(C)CCN1C(=O)c2cccc3cc4c(c(c23)C1=O)CCCC4`, the IC50 was 220 nM in the assay with WiDr [1]; 150 nM with MCF7 [2]; 18 nM in assay [3]; 11 nM with L1210 [4]; 70 nM in the assay on OVCAR-3; 8 nM in the assay on L1210 [5]. For the same molecule, the IC50 in the assay on MCF7 [6] is 230 nM; in the assay with MCF7 [7], 100 nM; with WiDr [8], 130 nM; with UACC-375, 223 nM.

With `CN(C)CCN1C(=O)c2cccc3c2c(cc2cccnc23)C1=O`, the IC50 in the assay on WiDr [1] worked out at 370 nM; with MCF7 [2], 320 nM; in [3], 220 nM; with L1210 [4], 43 nM; with OVCAR-3, 862 nM; in the assay with L1210 [5] it was 26 nM. For the same molecule, the IC50 with MCF7 [6] is 400 nM; with MCF7 [7] it was 210 nM; in the assay on WiDr [8] it was 195 nM; in the assay with UACC-375 it was 309 nM.

Take `CC(=O)Nc1ccc2c3c(cc4cccnc42)C(=O)N(CCN(C)C)C(=O)c13`: the IC50 with WiDr [1] was determined as 195 nM; in the assay on MCF7 [2], 270 nM; in [3], 150 nM; in the assay with L1210 [4] it was 424 nM; with OVCAR-3, 424 nM; with L1210 [5], 127 nM. Moreover, the IC50 stood at 290 nM in the assay on MCF7 [6], 270 nM in the assay on MCF7 [7], 130 nM in the assay on WiDr [8] and 212 nM with UACC-375.

`CN(C)CCN1C(=O)c2cccc3c2c(cc2cccc([N+](=O)[O-])c23)C1=O`: the IC50 in the assay with WiDr [1] turned out to be 2400 nM; in the assay on MCF7 [2], 440 nM; in assay [3] it was 950 nM; in the assay with L1210 [4] it was 751 nM; in the assay with OVCAR-3, 626 nM; in the assay with L1210 [5] it was 501 nM. For the same molecule, the IC50 amounted to 620 nM with MCF7 [6], 360 nM in the assay with MCF7 [7], 800 nM in the assay with WiDr [8] and 751 nM in the assay with UACC-375.

In the case of `CN(C)CCN1C(=O)c2c(N)ccc3cc4c(c(c23)C1=O)CCCC4`, the IC50 with WiDr [1] stood at 450 nM; with MCF7 [2], 130 nM; in [3], 13 nM; with L1210 [4], 11 nM; in the assay on OVCAR-3, 80 nM; with L1210 [5], 2 nM. The IC50 with MCF7 [6] is 110 nM; in the assay with MCF7 [7] it was 120 nM; in the assay on WiDr [8], 79 nM; in the assay with UACC-375, 187 nM.

As to `CN(C)CCN1C(=O)c2c(NC(=O)C(C)(C)C)ccc3cc4c(c(c23)C1=O)CCCC4`, the IC50 with WiDr [1] worked out at 800 nM; in the assay with MCF7 [2] it was 1300 nM; in assay [3], 750 nM; in the assay on L1210 [4] it was 2190 nM; with OVCAR-3, 656 nM; with L1210 [5] it was 1750 nM. For the same molecule, the IC50 with MCF7 [6] turned out to be 2000 nM; in the assay on MCF7 [7] it was 950 nM; in the assay with WiDr [8], 750 nM; in the assay on UACC-375, 8750 nM.

`CN(C)CCN1C(=O)c2cccc3cc4ccccc4c(c23)C1=O` [AZONAFIDE] showed an IC50 in assay [3] of 10 nM.

With `CN(C)CCN1C(=O)c2cccc3c2c(cc2ccccc23)C1=O`, the IC50 in the assay with WiDr [1] was 420 nM; with MCF7 [2], 280 nM; in assay [3], 220 nM; in the assay with L1210 [4] it was 197 nM; in the assay with OVCAR-3, 564 nM; in the assay with L1210 [5] it was 165 nM. For the same molecule, the IC50 in the assay with MCF7 [6] was 500 nM; in the assay on MCF7 [7] it was 220 nM; with WiDr [8] it was 240 nM; in the assay with UACC-375 it was 564 nM.

For `CN(C)CCN1C(=O)c2cccc3c2c(cc2c(Cl)cccc23)C1=O`, the IC50 in the assay on WiDr [1] stood at 110 nM; with MCF7 [2], 19 nM; in assay [3], 22 nM; with L1210 [4] it was 769 nM; in the assay on OVCAR-3, 513 nM; with L1210 [5] it was 513 nM. Besides, the IC50 was 80 nM in the assay with MCF7 [6], 60 nM in the assay on MCF7 [7], 20 nM in the assay with WiDr [8] and 513 nM with UACC-375.

Turning to `CN(C)CCN1C(=O)c2cccc3c2c(cc2cccc(N)c23)C1=O`, the IC50 with WiDr [1] came to 460 nM; in the assay with MCF7 [2], 150 nM; in assay [3], 37 nM; with L1210 [4], 54 nM; in the assay with OVCAR-3, 68 nM; with L1210 [5], 50 nM. In addition, the IC50 with MCF7 [6] was 290 nM; in the assay with MCF7 [7] it was 130 nM; in the assay on WiDr [8], 240 nM; with UACC-375, 244 nM.

For `COc1cccc2c1C(=O)c1c(O)c3c(c(O)c1C2=O)C[C@@](O)(C(=O)CO)C[C@@H]3O[C@H]1C[C@H](N)[C@H](O)[C@H](C)O1` [DOXORUBICIN], inhibition in [3] was half-maximal at 22 nM (IC50).

As for `CN(C)CCN1C(=O)c2cccc3c2c(cc2c(N)cccc23)C1=O`, the IC50 with WiDr [1] was found to be 525 nM; with MCF7 [2], 550 nM; in [3], 280 nM; in the assay on L1210 [4], 54 nM; in the assay with OVCAR-3, 541 nM; with L1210 [5], 54 nM. Moreover, the IC50 in the assay with MCF7 [6] came out at 590 nM; in the assay on MCF7 [7], 550 nM; with WiDr [8], 280 nM; with UACC-375, 1080 nM.

On to `CN(C)CCN1C(=O)c2cc(N)cc3cc4c(c(c23)C1=O)CCCC4`, for which the IC50 with WiDr [1] was found to be 1600 nM; in the assay with MCF7 [2] it was 320 nM; in [3] it was 170 nM; in the assay on L1210 [4] it was 73 nM; with OVCAR-3, 488 nM; with L1210 [5], 26 nM. Moreover, the IC50 in the assay on MCF7 [6] was 900 nM; in the assay on MCF7 [7], 240 nM; in the assay with WiDr [8], 230 nM; in the assay with UACC-375, 610 nM.

With `CN(C)CCN1C(=O)c2cc3cccnc3c3ccc(N)c(c23)C1=O`, the IC50 in the assay with WiDr [1] came out at 210 nM; with MCF7 [2], 310 nM; in assay [3], 170 nM; in the assay with L1210 [4], 233 nM; with OVCAR-3, 466 nM; in the assay on L1210 [5], 186 nM. In addition, the IC50 with MCF7 [6] was found to be 310 nM; in the assay on MCF7 [7] it was 270 nM; in the assay with WiDr [8], 160 nM; in the assay with UACC-375, 117 nM.

Turning to `O=C1c2c(O)ccc(O)c2C(=O)c2c(NCCNCCO)ccc(NCCNCCO)c21` [MITOXANTRONE], the IC50 in assay [3] was determined as 3 nM; with L1210 [4] it was 10 nM; in the assay with OVCAR-3, 6 nM; with MCF7 [7], 9 nM; with WiDr [8], 8 nM.

The molecule `CN(C)CCN1C(=O)c2cccc3cc(N)cc(c23)C1=O` [AMONAFIDE] registered an IC50 in [3] of 1100 nM.

Source of the values: ChEMBL document CHEMBL1133612, “Analogues of amonafide and azonafide with novel ring systems” (J Med Chem, 2000).
